Laboratory results: ChEMBL document CHEMBL5532699, “Design, docking optimization, and evaluation of biotin-PEG4-1,8-naphthalimide as a potent and safe antitumor agent with dual targeting of ferroptosis and DNA” (RSC Med Chem, 2024)

Columns and labels:
U-251 [1] = assay: Antitumor activity against human U-251 cells xenografted in nude mouse assessed as tumor inhibition ratio at 10 mg/kg, ip administered once every two days for 21 days relative to control; type: functional; conditions: U-251, 504 h, time 21 day
Summary of the method: (§1)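 1×10^6 tumour cells were injected subcutaneously into the right flank of nude mice. At a mean tumour volume of 60–80 mm³, mice were randomised into solvent control and treated groups (n = 6). Compound in 5% v/v DMSO/saline was given i.p. every 2 days. Tumour length and width were measured, V = lw²/2, and tumour weight was recorded.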

[2] = Toxicity in nude mouse xenografted with human MGC-803 cells assessed as pathological changes in liver at 5 mg/kg, ip administered once every two days for 21 days by H and E staining based analysis; type: organism-based; conditions: in vivo, 504 h, time 21 day
Summary of the method: (§2)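 Major organs from MGC-803 xenograft nude mice (i.p. dosing in 5% DMSO/saline every 2 days, n = 6) were stained with haematoxylin-eosin and examined at 200×.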

MGC-803 [3] = assay: Antiproliferative activity against human MGC-803 cells incubated for 48 hrs by MTT assay; type: functional, cell-based; conditions: MGC-803, 48 h
Summary of the method: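 Cells kept as monolayers in DMEM with 10% FBS, streptomycin and penicillin, 37°C, 5% CO₂. Exponentially growing cells seeded in 96-well plates, exposed 48 h, then MTT (10 mg/mL stock) for 4 h at 37°C. Medium removed, formazan dissolved in DMSO, OD read at 490 nm. Five wells per condition; each cell line run three times.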

[4] = Toxicity in nude mouse xenografted with human U-251 cells assessed as decrease in body weight at 10 mg/kg, ip administered once every two days for 21 days; type: organism-based; conditions: in vivo, 504 h, time 21 day
Summary of the method: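 Subcutaneous xenograft in nude mice (1×10^6 cells, right flank). At 60–80 mm³, mice were randomised (n = 6 per group) to solvent control or treatment. Compound in 5% v/v DMSO/saline was given i.p. once every 2 days. Body weight was recorded as the indicator of systemic toxicity.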

[5] = Metabolic stability in male CD-1 mouse liver microsomes assessed as half life at 2 uM incubated for 60 min in the presence of NADPH by LC-MS/MS analysis; type: ADME, Microsome
Summary of the method: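 Male CD-1 mouse liver microsomes at 0.5 mg/mL final in 100 mM phosphate buffer, pH 7.4. Mixture was preincubated with 1 mM NADPH (PBS only for the negative control) for 10 min at 37°C. Reaction was started with test compound at 2 µM final. Aliquots were taken at 0.5, 15, 30, 45 and 60 min into cold methanol with internal standard, centrifuged, and the supernatant analysed by LC-MS/MS.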

HCT-116 = assay: Antiproliferative activity against human HCT-116 cells incubated for 48 hrs by MTT assay; type: functional, cell-based; conditions: HCT-116, 48 h
Summary of the method: (§3)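 Monolayer cells in DMEM with 10% FBS, penicillin and streptomycin, 37°C, 5% CO2. Exponentially growing cells were seeded in 96-well plates and exposed to compound for 48 h. MTT was then added for 4 h at 37°C. Medium was removed, formazan dissolved in DMSO, and OD read at 490 nm. Each plate had five replicate wells, and assays were repeated three times per line.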

[6] = Toxicity in nude mouse xenografted with human MGC-803 cells assessed as pathological changes in spleen at 5 mg/kg, ip administered once every two days for 21 days by H and E staining based analysis; type: organism-based; conditions: in vivo, 504 h, time 21 day; summary of the method: as §2
[7] = Toxicity in nude mouse xenografted with human MGC-803 cells assessed as pathological changes in heart at 5 mg/kg, ip administered once every two days for 21 days by H and E staining based analysis; type: organism-based; conditions: in vivo, 504 h, time 21 day; summary of the method: as §2
[8] = Cytotoxicity against HUVEC cells incubated for 48 hrs by MTT assay; type: toxicity, cell-based; conditions: human; summary of the method: as §3
A549 = assay: Antiproliferative activity against human A549 cells incubated for 48 hrs by MTT assay; type: functional, cell-based; conditions: A549, 48 h; summary of the method: as §3
[9] = Cytotoxicity against HK-2 cells incubated for 48 hrs by MTT assay; type: toxicity, cell-based; conditions: human; summary of the method: as §3
MGC-803 [10] = assay: Antitumor activity against human MGC-803 cells xenografted in nude mouse assessed as tumor inhibition ratio at 5 mg/kg, ip administered once every two days for 21 days relative to control; type: functional; conditions: MGC-803, 504 h, time 21 day; summary of the method: as §1
[11] = Toxicity in nude mouse xenografted with human MGC-803 cells assessed as pathological changes in lung at 5 mg/kg, ip administered once every two days for 21 days by H and E staining based analysis; type: organism-based; conditions: in vivo, 504 h, time 21 day; summary of the method: as §2
T-24 = assay: Antiproliferative activity against human T24 cells incubated for 48 hrs by MTT assay; type: functional, cell-based; conditions: T-24, 48 h; summary of the method: as §3
[12] = Toxicity in nude mouse xenografted with human U-251 cells assessed as decrease in animal movement at 10 mg/kg, ip administered once every two days for 21 days; type: organism-based; conditions: in vivo, 504 h, time 21 day
MDA-MB-231 = assay: Antiproliferative activity against human MDA-MB-231 cells incubated for 48 hrs by MTT assay; type: functional, cell-based; conditions: MDA-MB-231, 48 h; summary of the method: as §3
U-251 [13] = assay: Antiproliferative activity against human U-251 cells incubated for 48 hrs by MTT assay; type: functional, cell-based; conditions: U-251, 48 h; summary of the method: as §3
[14] = Toxicity in nude mouse xenografted with human U-251 cells assessed as decrease in body weight at 25 mg/kg, ip administered once every two days for 21 days; type: organism-based; conditions: in vivo, 504 h, time 21 day
Summary of the method: (§4)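 1×10^6 tumor cells injected s.c. into the right flank of nude mice. At mean tumor volume 60–80 mm³, animals randomized to vehicle or treatment groups (n = 6). Compound in 5% v/v DMSO/saline given i.p. every 2 days. Tumor size and weight recorded; volume = lw²/2 from length and width. Body weight tracked as the systemic toxicity index.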

[15] = Toxicity in nude mouse xenografted with human U-251 cells assessed as decrease in animal movement at 25 mg/kg, ip administered once every two days for 21 days; type: organism-based; conditions: in vivo, 504 h, time 21 day; summary of the method: as §4
U-251 [16] = assay: Antitumor activity against human U-251 cells xenografted in nude mouse assessed as tumor inhibition ratio at 25 mg/kg, ip administered once every two days for 21 days relative to control; type: functional; conditions: U-251, 504 h, time 21 day; summary of the method: as §4
U-251 [17] = assay: Antitumor activity against human U-251 cells xenografted in nude mouse assessed as tumor inhibition ratio at 5 mg/kg, ip administered once every two days for 21 days relative to control; type: functional; conditions: U-251, 504 h, time 21 day; summary of the method: as §4

| SMILES | IC50 (HCT-116) [µM] | IC50 at 48 h [8] [µM] | IC50 (A549) [µM] | IC50 at 48 h [9] [µM] | inhibition in vivo at 5 mg/kg (MGC-803 [10]) [%] | IC50 (T-24) [µM] | IC50 (MDA-MB-231) [µM] | IC50 (U-251 [13]) [µM] | further results |
| --- | --- | --- | --- | --- | --- | --- | --- | --- | --- |
| CN(C)CCN1C(=O)c2cccc3c(N4CCNCC4)ccc(c23)C1=O | 7.15 | 1.99 | 13.5 | 6.38 | 40.3 | 5.86 | 0.96 | 10.5 | inhibition in vivo at 10 mg/kg (U-251 [1]): 71.5%; Activity [2]: Non-Toxic; IC50 (MGC-803 [3]): 1.72 µM; Activity [4]: Toxic; half-life at 2 µM [5]: > 3.08 h; Activity [6]: Non-Toxic; Activity [7]: Non-Toxic; Activity [11]: Non-Toxic; Activity [12]: Toxic |
| Cn1nnc2c(C(N)=O)ncn2c1=O [TEMOZOLOMIDE] | – | – | – | – | – | – | – | > 50 | Activity [14]: Toxic; Activity [15]: Toxic; inhibition in vivo at 25 mg/kg (U-251 [16]): 74.2% |
| CN(C)CCN1C(=O)c2cccc3cc([N+](=O)[O-])cc(c23)C1=O [MITONAFIDE] | 12.2 | 5.9 | 3.6 | 2.13 | – | – | 7.59 | 9.68 | – |
| CN(C)CCN1C(=O)c2cccc3cc(N)cc(c23)C1=O [AMONAFIDE] | 25.7 | 21.9 | 12.4 | 27.2 | 42.2 | 7.94 | 21.1 | > 50 | inhibition in vivo at 5 mg/kg (U-251 [17]): 35.4% |
